Measured values reported in ChEMBL document CHEMBL1154855 (Eur J Med Chem, 2010).
≈ marks a conversion by molar mass, not a printed value.

Key:
Felid alphaherpesvirus 1 = experiment: Antiviral activity against Feline herpesvirus infected in cat CRFK cells assessed as protection from virus-induced cytopathogenicity by MTT assay; assay type: functional, organism-based; settings: Felid alphaherpesvirus 1, CRFK
HeLa [1] = experiment: Cytotoxicity against Respiratory syncytial virus infected human HeLa cells by trypan blue exclusion method; assay type: cell-based; settings: hela
Outline: (§1)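 Uninfected confluent cultures were run in parallel with the infected cultures. Medium was replaced by 1 ml maintenance medium with serial compound concentrations; cell controls received no compound. Cultures were incubated at 37 °C. After 2 and 7 days, compound was withdrawn and viability was determined by trypan blue exclusion.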

HeLa [2] = experiment: Cytotoxicity against VSV infected human HeLa cells by trypan blue exclusion method; assay type: cell-based; settings: hela; outline: as §1
Streptococcus viridans = experiment: Antibacterial activity against Streptococcus viridans after 24 hrs by broth microdilution method; assay type: functional
Outline: (§2)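 Clinical isolates. Each dilution received 100 μl of 0.5 McFarland fresh culture. Solvent (DMSO), growth and standard controls were included. Tubes were incubated at 37 °C for 24 h. MIC is the highest dilution showing no turbidity. Tests were run in triplicate, with at least two repetitions.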

[3] = Cytotoxicity against Feline herpesvirus infected cat CRFK cells by trypan blue exclusion method; assay type: cell-based, Felis catus; outline: as §1
HEL [4] = experiment: (§3) Cytotoxicity against VSV infected HEL cells by trypan blue exclusion method; assay type: cell-based; settings: human, hel; outline: as §1
[5] = Cytotoxicity against Feline coronavirus infected cat CRFK cells by trypan blue exclusion method; assay type: cell-based, Felis catus; outline: as §1
Sindbis virus = experiment: Antiviral activity against Sindbis virus infected in african green monkey Vero cells assessed as protection from virus-induced cytopathogenicity after 2 to 3 days by MTT assay; assay type: functional, organism-based
Feline coronavirus = experiment: Antiviral activity against Feline coronavirus infected in cat CRFK cells assessed as protection from virus-induced cytopathogenicity by MTT assay; assay type: functional, organism-based; settings: Alphacoronavirus 1, CRFK
[6] = test system: Vesicular stomatitis virus; experiment: Antiviral activity against VSV infected in human HeLa cells assessed as protection from virus-induced cytopathogenicity after 1 to 2 days by MTT assay; assay type: functional, organism-based
Proteus mirabilis = experiment: Antibacterial activity against Proteus mirabilis after 24 hrs by broth microdilution method; assay type: functional; outline: as §2
HEL [7] = experiment: Cytotoxicity against acyclovir-sensitive Herpes simplex virus 1 KOS infected HEL cells by trypan blue exclusion method; assay type: cell-based; settings: human; outline: as §1
HEL [8] = experiment: (§4) Cytotoxicity against Herpes simplex virus 1 KOS infected HEL cells by trypan blue exclusion method; assay type: cell-based; settings: human, hel; outline: as §1
Human alphaherpesvirus 1 [9] = experiment: Antiviral activity against acyclovir-sensitive Herpes simplex virus 1 KOS infected in HEL cells assessed as protection from virus-induced cytopathogenicity after 2 to 3 days by MTT assay; assay type: functional, organism-based; settings: Human alphaherpesvirus 1, KOS
Influenza B virus = experiment: Antiviral activity against Influenza B virus infected in MDCK cells assessed as protection from virus-induced cytopathogenicity after 6 to 7 days by MTT assay; assay type: functional, organism-based
Vero [10] = experiment: Cytotoxicity against Human coxsackievirus B4 infected african green monkey Vero cells by trypan blue exclusion method; assay type: cell-based; settings: chlorocebus sabaeus, vero; outline: as §1
Vero [11] = experiment: Cytotoxicity against Reovirus 1 infected african green monkey Vero cells by trypan blue exclusion method; assay type: cell-based; settings: chlorocebus sabaeus, vero; outline: as §1
MDCK [12] = experiment: Cytotoxicity against Influenza A virus subtype H3N2 infected MDCK cells by trypan blue exclusion method; assay type: cell-based, Canis lupus familiaris; settings: dog
HeLa [13] = experiment: Cytotoxicity against Human coxsackievirus B4 infected human HeLa cells by trypan blue exclusion method; assay type: cell-based; settings: hela; outline: as §1
Coxsackievirus B4 [14] = experiment: Antiviral activity against Human coxsackievirus B4 infected in african green monkey Vero cells assessed as protection from virus-induced cytopathogenicity after 2 days by MTT assay; assay type: functional, organism-based; settings: Enterovirus B, 48 h
[15] = test system: Respiratory syncytial virus; experiment: Antiviral activity against Respiratory syncytial virus infected in human HeLa cells assessed as protection from virus-induced cytopathogenicity after 4 days by MTT assay; assay type: functional, organism-based; settings: 96 h
Influenza A virus [16] = experiment: Antiviral activity against Influenza A virus H3N2 infected in MDCK cells assessed as protection from virus-induced cytopathogenicity after 6 to 7 days by MTT assay; assay type: functional, organism-based
HEL [17] = experiment: (§5) Cytotoxicity against Vaccinia virus infected HEL cells by trypan blue exclusion method; assay type: cell-based; settings: human, hel; outline: as §1
MDCK [18] = experiment: Cytotoxicity against Influenza B virus infected MDCK cells by trypan blue exclusion method; assay type: cell-based, Canis lupus familiaris; settings: dog
Human alphaherpesvirus 2 = experiment: Antiviral activity against Herpes simplex virus 2 G infected in HEL cells assessed as protection from virus-induced cytopathogenicity after 2 to 3 days by MTT assay; assay type: functional, organism-based; settings: Human alphaherpesvirus 2, strain G
MDCK [19] = experiment: Cytotoxicity against Influenza A virus subtype H1N1 infected MDCK cells by trypan blue exclusion method; assay type: cell-based, Canis lupus familiaris; settings: dog
[20] = test system: Mammalian orthoreovirus 1; experiment: Antiviral activity against Reovirus 1 infected in african green monkey Vero cells assessed as protection from virus-induced cytopathogenicity after 6 to 7 days by MTT assay; assay type: functional, organism-based; settings: Mammalian orthoreovirus 1, Vero
Human alphaherpesvirus 1 [21] = experiment: Antiviral activity against Herpes simplex virus 1 KOS infected in HEL cells assessed as protection from virus-induced cytopathogenicity after 2 to 3 days by MTT assay; assay type: functional, organism-based; settings: Human alphaherpesvirus 1, KOS
Vero [22] = experiment: Cytotoxicity against Sindbis virus infected african green monkey Vero cells by trypan blue exclusion method; assay type: cell-based; settings: chlorocebus sabaeus, vero; outline: as §1
Coxsackievirus B4 [23] = experiment: Antiviral activity against Human coxsackievirus B4 infected in human HeLa cells assessed as protection from virus-induced cytopathogenicity after 2 days by MTT assay; assay type: functional, organism-based; settings: Enterovirus B, 48 h
Influenza A virus [24] = experiment: Antiviral activity against Influenza A virus H1N1 infected in MDCK cells assessed as protection from virus-induced cytopathogenicity after 6 to 7 days by MTT assay; assay type: functional, organism-based
HEL [25] = experiment: (§6) Cytotoxicity against Herpes simplex virus 2 G infected HEL cells by trypan blue exclusion method; assay type: cell-based; settings: human, hel; outline: as §1
Punta Toro virus = experiment: Antiviral activity against Punta Toro virus infected in african green monkey Vero cells assessed as protection from virus-induced cytopathogenicity by MTT assay; assay type: functional, organism-based
Vero [26] = experiment: Cytotoxicity against Punta Toro virus infected african green monkey Vero cells by trypan blue exclusion method; assay type: cell-based; settings: chlorocebus sabaeus, vero; outline: as §1
Vero [27] = experiment: Cytotoxicity against PIV 3 infected african green monkey Vero cells by trypan blue exclusion method; assay type: cell-based; settings: chlorocebus sabaeus, vero; outline: as §1
Human respirovirus 3 = experiment: Antiviral activity against PIV 3 infected in african green monkey Vero cells assessed as protection from virus-induced cytopathogenicity after 6 to 7 days by MTT assay; assay type: functional, organism-based; settings: Human respirovirus 3, Vero
[28] = test system: Human immunodeficiency virus 2; experiment: Antiviral activity against HIV2 ROD infected in human MT4 cells assessed as protection from virus-induced cytopathogenicity after 5 days by MTT assay; assay type: functional, organism-based; settings: Human immunodeficiency virus 2, ISOLATE ROD, MT4, 120 h
Outline: (§7)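 MT-4 cells at 3 × 10^4 per well were infected with HIV (IIIB or ROD) at 50% cell culture infective doses. Graded compound concentrations were added immediately after infection. Plates were incubated for 5 days at 37 °C and viable cells were counted by MTT.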

[29] = test system: Vesicular stomatitis virus; experiment: Antiviral activity against VSV infected in HEL cells assessed as protection from virus-induced cytopathogenicity after 1 to 2 days by MTT assay; assay type: functional, organism-based
[30] = test system: Human immunodeficiency virus 1; experiment: Antiviral activity against HIV1 3B-infected in human MT4 cells assessed as protection from virus-induced cytopathogenicity after 5 days by MTT assay; assay type: functional, organism-based; settings: Human immunodeficiency virus 1, 3B, MT4, 120 h; outline: as §7
[31] = Cytotoxicity against HIV2 ROD infected human MT4 cells by MTT assay; assay type: cell-based; settings: MT4 cells infected with HIV-2 ROD
Outline: (§8)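 MT-4 cells (3 × 10^4 per well) were cultured in microdilution trays with various concentrations of compound, then incubated 5 days at 37 °C, and viable cell number was read by MTT.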

[32] = Cytotoxicity against HIV1 3B-infected human MT4 cells by MTT assay; assay type: cell-based; settings: MT4 cells infected with HIV-1 3B; outline: as §8
[33] = as §3; assay type: cell-based; settings: human, HEL cells infected with VSV; outline: as §1
[34] = as §4; assay type: cell-based; settings: human, HEL cells infected with herpes simplex virus 1 KOS; outline: as §1
[35] = as §5; assay type: cell-based; settings: human, HEL cells infected with vaccinia virus; outline: as §1
[36] = as §6; assay type: cell-based; settings: human, HEL cells infected with herpes simplex virus 2 G; outline: as §1
Klebsiella pneumoniae = experiment: Antibacterial activity against Klebsiella pneumoniae after 24 hrs by broth microdilution method; assay type: functional; outline: as §2
Escherichia coli = experiment: Antibacterial activity against Escherichia coli after 24 hrs by broth microdilution method; assay type: functional; outline: as §2
[37] = Streptococcus viridans, 24 h, read-out: MIC
[38] = Proteus mirabilis, 24 h, read-out: MIC

COc1cc(/C=C/C(=O)CC(=O)/C=C/c2ccc(O)c(OC)c2)ccc1O [CURCUMIN]
EC50 (Felid alphaherpesvirus 1): > 271 nM
CC50 (HeLa [1]): ≥ 10 nM
CC50 (HeLa [2]): ≥ 10 nM
MIC (Streptococcus viridans; [37]): 2.47 µM (≈ 0.91 µg/mL)
CC50 ([3]; crfk): > 271 nM
CC50 (HEL [4]): > 2 nM
CC50 ([5]; crfk): > 271 nM
EC50 (Sindbis virus): > 10 nM
EC50 (Feline coronavirus): > 271 nM
EC50 [6]: > 10 nM
MIC (Proteus mirabilis; [38]): 1.23 µM (≈ 0.453 µg/mL)
CC50 (HEL [7]): > 2 nM
CC50 (HEL [8]): ≥ 10 nM
EC50 (Human alphaherpesvirus 1 [9]): 10 nM
EC50 (Influenza B virus): > 271 nM
CC50 (Vero [10]): 54 nM
CC50 (Vero [11]): 54 nM
CC50 (MDCK [12]): > 92 nM
CC50 (HeLa [13]): ≥ 10 nM
EC50 (Coxsackievirus B4 [14]): > 10 nM
EC50 [15]: > 10 nM
EC50 (Influenza A virus [16]): > 271 nM
CC50 (HEL [17]): > 2 nM
CC50 (MDCK [18]): > 92 nM
EC50 (Human alphaherpesvirus 2): 10 nM
CC50 (MDCK [19]): > 92 nM
EC50 [20]: > 10 nM
EC50 (Human alphaherpesvirus 1 [21]): > 10 nM
CC50 (Vero [22]): 54 nM
EC50 (Coxsackievirus B4 [23]): > 10 nM
EC50 (Influenza A virus [24]): > 271 nM
CC50 (HEL [25]): > 2 nM
EC50 (Punta Toro virus): > 10 nM
CC50 (Vero [26]): 54 nM
CC50 (Vero [27]): 54 nM
EC50 (Human respirovirus 3): > 10 nM

CCCCCCCCCC(=O)Oc1ccc(/C=C/C(=O)CC(=O)/C=C/c2ccc(OC(=O)CCCCCCCCC)c(OC)c2)cc1OC
EC50 (Sindbis virus): > 147 nM
EC50 (Feline coronavirus): > 29 nM
IC50 [28]: 79 nM
EC50 [6]: 147 nM
EC50 (Influenza B virus): > 147 nM
EC50 [29]: > 147 nM
EC50 [15]: > 147 nM
EC50 (Influenza A virus [16]): > 147 nM
EC50 (Human alphaherpesvirus 2): > 147 nM
IC50 [30]: 81 nM
CC50 [31]: > 79 nM
EC50 [20]: > 147 nM
EC50 (Influenza A virus [24]): > 147 nM
EC50 (Punta Toro virus): > 147 nM
CC50 [32]: > 81 nM
EC50 (Human respirovirus 3): > 147 nM

Nc1nc2c(ncn2COC(CO)CO)c(=O)[nH]1 [GANCICLOVIR]
EC50 (Felid alphaherpesvirus 1): 2600 nM
CC50 ([3]; CRFK cells infected with feline herpesvirus): > 100000 nM
CC50 [33]: > 100000 nM
CC50 ([5]; CRFK cells infected with feline coronavirus): > 100000 nM
EC50 (Feline coronavirus): > 100000 nM
CC50 [34]: > 100000 nM
EC50 [29]: > 100000 nM
CC50 [35]: > 100000 nM
CC50 [36]: > 100000 nM

CC1(C)S[C@@H]2[C@H](NC(=O)[C@H](N)c3ccccc3)C(=O)N2[C@H]1C(=O)O [AMPICILLIN TRIHYDRATE]
MIC (Streptococcus viridans; [37]): > 2.47 µM
MIC (Proteus mirabilis; [38]): 1.23 µM
MIC (Klebsiella pneumoniae; Klebsiella pneumoniae, 24 h, read-out: MIC): 0.6 µM
MIC (Escherichia coli; Escherichia coli, 24 h, read-out: MIC): 1.23 µM

GENTAMICIN SULFATE
MIC (Streptococcus viridans): > 1.73 µM
MIC (Proteus mirabilis): > 1.73 µM
MIC (Klebsiella pneumoniae): > 1.73 µM
MIC (Escherichia coli): > 1.73 µM
